# A selection: hits, their analogues and other compounds. The true share with any hit is near 1.9%.
# NPY2 pot ag: NPY-Y2 potentiators or agonists, primary screen, cell-based | hit rate 0.45% among 220,000 | cells expressing NPY-Y2, potentiator/agonist read-out | AID 1359, 2008 | Neuropeptide Y receptor type 2 (Homo sapiens), P49146 | activation, % at 3.6 µM; in the data active means activation above about 27%;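 further: cells stimulated with NPY near EC25 plus isoproterenol at EC100; 0% = vehicle plus submaximal agonist and 100% = vehicle plus saturating agonist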
# Target sequence (P49146 whole entry, looked up): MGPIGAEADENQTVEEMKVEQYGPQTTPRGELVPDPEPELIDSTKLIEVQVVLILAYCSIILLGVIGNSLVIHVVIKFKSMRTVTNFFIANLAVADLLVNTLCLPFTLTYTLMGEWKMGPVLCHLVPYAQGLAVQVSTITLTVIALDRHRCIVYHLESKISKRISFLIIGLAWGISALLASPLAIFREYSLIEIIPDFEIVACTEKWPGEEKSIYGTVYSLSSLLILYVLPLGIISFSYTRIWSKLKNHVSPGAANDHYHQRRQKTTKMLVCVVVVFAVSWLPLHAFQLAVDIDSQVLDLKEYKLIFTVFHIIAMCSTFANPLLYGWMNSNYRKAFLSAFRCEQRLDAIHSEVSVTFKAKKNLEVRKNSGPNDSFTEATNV
# NPY1 pot ag: NPY-Y1 receptor potentiators or agonists, primary screen, cell-based | NPY-Y1 expressing cells, potentiator/agonist activation | activation, % at 3.6 µM | hit rate 0.37% among 220,000 | AID 1304, 2008; in the data active means activation above about 33%, passing the limit was not always enough;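 further: cells stimulated with NPY at EC10 then isoproterenol at EC100; 0% = low agonist plus stimulus and 100% = saturating agonist plus stimulus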
# NPY Y1 blocker: NPY-Y1 receptor antagonists, primary screen, cell-based; inhibition, % at 3.6 µM; HEK293-CNG Y1 cells, membrane potential fluorescence; NPY at EC95, then isoproterenol; AID 1040, 2008; hit rate 1% among 200,000;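 active means inhibition above the campaign mean inhibition of all tested compounds plus 3 SD, cut at about 20% in these data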;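 further: 0% = DMSO wells given NPY plus isoproterenol and 100% = isoproterenol alone without NPY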
#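 System: HEK293 cells with Y1 receptor plus CNG channel / Probe or stimulus: NPY 25 nM then isoproterenol 1 µM plus Ro 20-1724 25 µM / Compound: one concentration, 3.6 µM, in 0.4% DMSO / Schedule: compound incubation 1 h at room temperature, readout 45 min post-stimulation / Measured by: membrane potential fluorescence / Read-out: % inhibition of NPY effect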
# NPY-Y2 antag: NPY-Y2 receptor antagonists, primary screen, cell-based; AID 793, 2007; hit rate 0.99% among 140,000; NPY-Y2 expressing cells, antagonist mode; Neuropeptide Y receptor type 2 (Homo sapiens), P49146; inhibition, % at 2.7 µM; in the data active means inhibition above about 17%;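 further: 0% = vehicle with agonist challenge and 100% = reference antagonist with challenge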
# NPY-Y2 pot conf: NPY-Y2 potentiators or agonists, confirmation, cell-based; shares compounds with NPY2 pot ag; cell-based NPY-Y2 potentiator/agonist assay; activation, % at 3.6 µM; hit rate 20% among 450; in the data active means activation above about 33%
# NPY-Y1 counter: NPY-Y1 potentiators or agonists, counter-screen for NPY-Y2 potentiator project, cell-based, fluorescence; activation, % at 3.6 µM; hit rate 20% among 450; shares compounds with NPY2 pot ag; Y1 HEK293-CNG cells, membrane potential fluorescence; in the data active means activation above about 45%;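 further: cells stimulated with submaximal NPY then isoproterenol with phosphodiesterase inhibitor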
# NPY-Y1 ag 2: NPY-Y1 direct agonists, selectivity assay for NPY-Y2 potentiator project, cell-based, fluorescence | shares compounds with NPY2 pot ag | HEK293 Y1-CNGC, membrane potential fluorescence, agonism | activation, % at 3.6 µM | hit rate 37% among 450;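 active means activation above the mean of DMSO-only control wells plus 3 SD, cut at about 18% in these data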;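 further: cells stimulated with 1 µM isoproterenol plus the PDE inhibitor Ro 20-1724; 0% = isoproterenol with DMSO and no NPY and 100% = 40 nM NPY; Y1 agonists lower the membrane potential dye signal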
# CNGC inh: CNGC cAMP sensor activity inhibitors, counter-screen for NPY-Y2 potentiator project, cell-based, HEK293-CNG parental, membrane potential fluorescence | shares compounds with NPY2 pot ag | isoproterenol cAMP | inhibition, % at 3.6 µM | hit rate 32% among 450;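 active means inhibition above the control-well mean plus 3 SD of those wells, cut at about 22% in these data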;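 further: 0% = DMSO with isoproterenol and 100% = DMSO without isoproterenol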
# Y2 agonist ctr: NPY-Y2 direct agonists, counter-screen for NPY-Y2 potentiator project, cell-based, fluorescence; shares compounds with NPY2 pot ag; activation, % at 3.6 µM; HEK293 Y2/CNGC cells, membrane potential fluorescence, agonist mode; hit rate 56% among 450; AID 1710, 2009;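 active means activation above the mean of solvent-only control wells plus 3 SD, cut at about 10% in these data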;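 further: cells stimulated by isoproterenol with no NPY added so direct agonism is tested; 0% = DMSO with isoproterenol alone and 100% = NPY at EC100 plus isoproterenol; agonism lowers probe fluorescence through less cAMP and CNG channel opening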
# An asterisk follows results filed as active; x = no result given.
SMILES,NPY2 pot ag,NPY1 pot ag,NPY Y1 blocker,NPY-Y2 antag,NPY-Y2 pot conf,NPY-Y1 counter,NPY-Y1 ag 2,CNGC inh,Y2 agonist ctr
CC(=O)c1c(C)[nH]c(C(=O)OCc2ccccc2F)c1C,29*,9,-2,x,13,17,16,27*,25*
Cc1ccc(C(=O)O)cc1NC(=O)CCc1ccccc1,2,-19,0,x,x,x,x,x,x
COc1cccc(C(=O)Nc2ccccc2F)c1,30*,16,4,x,-3,-5,5,3,-4
N=c1n(CCCOc2ccccc2Cl)c2ccccc2n1CC(N)=O,-24,10,x,x,x,x,x,x,x
CC1CCC2(CC1)NC(=O)N(CC(=O)N1CCN(S(=O)(=O)c3ccccc3)CC1)C2=O (stereo not given),-4,-5,0,x,x,x,x,x,x
CCn1ncc([N+](=O)[O-])c1C(=O)Nc1c(C)nn(Cc2ccc(F)cc2)c1C,-6,2,-4,x,x,x,x,x,x
N#C/C(=N\Nc1ccc(Cl)c(Cl)c1)C(=O)C1CC1,63*,13,x,x,3,-38,-7,-9,5
Cc1cc(C)n(CC(=O)N/N=C/c2ccccn2)n1,-9,1,0,-1,x,x,x,x,x
COc1nc(N)c(S(=O)(=O)c2ccccc2)cc1C#N,3,4,5,1,x,x,x,x,x
Cc1cccc2c1CC(C)(C)N=C2C1=C(O)CC(C)(C)CC1=O,76*,17,-1,1,-5,-3,-11,-2,-14
COC(=O)COc1ccc(S(=O)(=O)N2CCN(c3ccccc3F)CC2)cc1,36*,21,-6,1,35*,42,34*,25*,26*
O=C(c1ccccc1)c1c2c(cc3sc4ccccc4[n+]13)-c1cccc3cccc-2c13,40*,35,-7,4,51*,60*,54*,56*,60*
C#CCSc1nc(N)c2c(n1)OC(N)=C(C#N)C2c1cccnc1 (stereo not given),58*,4,-4,x,21,25,16,-4,6
C/C=C/c1cc(CN2CCN(c3ccc(OC)cc3)CC2)c(O)c(OC)c1,-3,0,1,x,x,x,x,x,x

# Source: PubChem BioAssay
